Compound activity deposited in PubChem BioAssay by several laboratories.
Only some compounds are listed: those with a hit (about 3.3% of all), similar ones and a draw of the others.
PMI act hi M6P: human PMI activators, high substrate, primary screen, biochemical, fluorescence intensity, near-saturating mannose 6-phosphate; activation factor at 20 µM; 190,000 compounds, 0.34% hits; coupled PMI enzyme assay, resazurin fluorescence, 20 min; stronger effect = higher value; 1 = untreated enzyme, 0 = substrate-free blank; Mannose-6-phosphate isomerase (Homo sapiens), P34949; AID 1216, 2008;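 active = activation factor of 2 or more at 20 µM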
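Material: human phosphomannose isomerase with PGI, G6PDH, diaphorase coupling enzymes; amount: PMI at 15 ng/mL final; also added: Mannose-6-phosphate 1.0 mM (near-saturating) plus 0.22 mM NADP+; incubation: enzyme reaction with compound 20 min at room temperature; signal: resorufin fluorescence (Ex 544/Em 590 nm) from resazurin via diaphorase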
PMI act: activators of human PMI, primary screen, biochemical, fluorescence intensity, near-Km mannose 6-phosphate; purified human PMI, coupled resazurin fluorescence, 20 min; stronger effect = higher value; 1 = vehicle control, 0 substrate-free wells; activation factor at 20 µM; 190,000 compounds, 0.005% hits;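 active = activation factor of 2 or more at 20 µM, relative to plate controls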
KCC2 mod: KCC2 cotransporter modulators, thallium flux, primary screen, cell-based, HEK293 KCC2, FluoZin-2 fluorescence, MLSMR; KCC2 cells, thallium flux FluoZin-2 fluorescence; B-score of Tl+ flux slope (higher = more flux/activation; lower = inhibition) at 10 µM; Solute carrier family 12 member 5 (Homo sapiens), Q9H2X9; AID 1456, 2008; 190,000 compounds, 2.2% hits;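 active = thallium flux slope and its plate-corrected score both differing from the plate sample mean at a set confidence after two filtering rounds, in either direction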;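 note: slope of fluorescence scaled to starting intensity during 10 to 20 s after thallium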
ABCG2 inh: ABCG2 efflux pump inhibitors, primary screen, multiplex with ABCB1, IgMXP3 cells, flow cytometry. JC-1 efflux. inhibition, % at 6.6 µM. 190,000 compounds, 0.1% hits. AID 1325, 2008;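 active = inhibition above 80%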
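Test system: IgMXP3 cells (ABCG2) mixed with DDAO far-red-labelled CCRF-Adr cells (ABCB1). Reagent: JC-1 transporter substrate. Compound dosing: single test compound dose, 6.6 µM final. Times: 10 min compound exposure, 25 °C. Detection: flow cytometry of retained JC-1 fluorescence. Read-out basis: efflux inhibition in percent versus controls. Controls: nicardipine and DMSO wells.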
ABCB1 block: ABCB1 efflux pump inhibitors, primary screen, cell-based, multiplex, flow cytometry, ABCG2 counter-screen. ATP-dependent translocase ABCB1 (Homo sapiens), P08183. inhibition, % at 6.6 µM. 190,000 compounds, 0.067% hits. CCRF-Adr cells, JC-1 efflux; in the data active = inhibition above about 40%;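 note: higher value means more JC-1 retained so stronger ABCB1 efflux block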
Target sequence (P08183 whole entry, looked up): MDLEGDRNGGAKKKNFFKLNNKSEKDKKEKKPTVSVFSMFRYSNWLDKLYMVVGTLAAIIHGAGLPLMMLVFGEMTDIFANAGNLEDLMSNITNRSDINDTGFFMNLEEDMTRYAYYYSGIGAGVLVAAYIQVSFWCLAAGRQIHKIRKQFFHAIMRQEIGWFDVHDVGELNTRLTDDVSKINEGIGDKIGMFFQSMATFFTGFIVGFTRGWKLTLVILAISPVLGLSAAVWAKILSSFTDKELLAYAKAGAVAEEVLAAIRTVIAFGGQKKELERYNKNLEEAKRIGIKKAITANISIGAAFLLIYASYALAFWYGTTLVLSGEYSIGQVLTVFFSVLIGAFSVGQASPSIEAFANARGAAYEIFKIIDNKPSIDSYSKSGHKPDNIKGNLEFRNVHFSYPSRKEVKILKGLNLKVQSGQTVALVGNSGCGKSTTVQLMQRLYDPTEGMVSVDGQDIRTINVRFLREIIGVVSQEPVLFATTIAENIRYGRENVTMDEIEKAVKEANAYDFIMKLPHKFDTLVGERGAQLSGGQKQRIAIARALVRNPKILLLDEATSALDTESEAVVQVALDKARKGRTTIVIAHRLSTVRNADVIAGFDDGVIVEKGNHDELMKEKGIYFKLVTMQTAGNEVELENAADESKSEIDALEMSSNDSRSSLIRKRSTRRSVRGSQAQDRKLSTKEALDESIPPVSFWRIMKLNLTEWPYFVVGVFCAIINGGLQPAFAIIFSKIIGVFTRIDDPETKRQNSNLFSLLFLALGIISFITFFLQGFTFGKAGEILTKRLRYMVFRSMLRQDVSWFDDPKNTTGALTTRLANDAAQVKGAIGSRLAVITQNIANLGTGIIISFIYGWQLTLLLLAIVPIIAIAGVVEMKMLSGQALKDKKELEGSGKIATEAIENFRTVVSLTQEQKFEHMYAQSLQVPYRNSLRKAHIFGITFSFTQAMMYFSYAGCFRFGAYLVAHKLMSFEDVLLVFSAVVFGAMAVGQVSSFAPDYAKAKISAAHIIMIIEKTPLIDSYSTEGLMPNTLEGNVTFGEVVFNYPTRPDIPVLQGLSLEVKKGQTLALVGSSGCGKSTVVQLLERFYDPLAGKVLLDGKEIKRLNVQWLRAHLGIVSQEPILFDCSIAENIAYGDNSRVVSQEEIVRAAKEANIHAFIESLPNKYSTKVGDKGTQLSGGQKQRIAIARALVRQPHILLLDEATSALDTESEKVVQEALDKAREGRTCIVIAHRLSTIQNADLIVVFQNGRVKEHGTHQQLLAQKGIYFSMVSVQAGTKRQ
ROMK primary: ROMK potassium channel modulators, primary screen, cell-based, thallium flux, MLSMR library. ATP-sensitive inward rectifier potassium channel 1 (Homo sapiens), P48048. Tet-inducible ROMK, thallium flux fluorescence; actives lie on both sides. B-score at 10 µM. 130,000 compounds, 2% hits;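 active = signal ratio slope over the read window, or its plate-corrected B-score, at least 3 SD from the plate mean, either direction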;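 note: B-score of the F/F0 ratio slope over 7 to 12 s after thallium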
KCC2 secondary: KCC2 modulators in sodium-free buffer, confirmation, cell-based, HEK293 KCC2, thallium flux, secondary assay; shares compounds with KCC2 mod; FluoZin2 fluorescence; stronger effect = higher value; normalised thallium flux (F/F0 slope) at 10 µM; 3,700 compounds, 15% hits; AID 1713, 2009;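 active = thallium flux slope above the same plate's solvent-only control mean plus 3 SD; inconclusive = the two replicate wells disagree; inactive = no significant difference from solvent-only control wells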
KCC2 bumet counter: thallium flux persisting under bumetanide in KCC2 cells, confirmation, counter-screen for KCC2 modulator project, cell-based, HEK293 KCC2, FluoZin2, secondary assay 3. shares compounds with KCC2 mod. 3,700 compounds, 49% hits. HEK293-KCC2 + bumetanide/ouabain; stronger effect = higher value. normalized thallium flux at 10 µM. AID 1714, 2009;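 active = thallium entry rate above the same plate's blocked-transporter control wells by more than 3 SD; inconclusive = the two repeat wells disagree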;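 note: raw slope of fluorescence over initial fluorescence between 10 and 20 s after thallium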
KCC2 secondary2: KCC2 modulators without ouabain present, confirmation, cell-based, HEK293 KCC2, thallium flux, FluoZin2, secondary assay 2 | AID 1715, 2009 | shares compounds with KCC2 mod | thallium flux FluoZin2 fluorescence; actives lie on both sides; F/F0 rise rate, 10–20 s post-thallium | normalized thallium flux at 10 µM | 3,700 compounds, 23% hits;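 active = thallium flux slope more than 3 SD above or below the plate's solvent-only control mean, mostly below; inconclusive = the two repeat wells disagreed; inactive = no significant shift from solvent-only controls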
HEK counter1: thallium flux modulation in parental HEK cells, confirmation, counter-screen for KCC2 modulator project, cell-based, counterscreen 1 | shares compounds with KCC2 mod | HEK293 parental cells, thallium flux FluoZin2, ouabain; baseline-ratio fluorescence slope, 10–20 s after thallium | thallium flux rate (normalised fluorescence) at 10 µM | 3,700 compounds, 46% hits | AID 1716, 2009;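 active = thallium flux rate significantly above the same plate's solvent-only control wells, beyond their mean plus 3 SD; inconclusive = the two replicate wells gave conflicting results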
KCC2 retest ouab: KCC2 inhibitors and activators, ouabain retest, confirmation, HEK-KCC2 cells | HEK293-KCC2, thallium flux FluoZin2 fluorescence; bidirectional: low = inhibitor, high = activator | AID 1717, 2009 | raw Tl+ flux slope (below DMSO = inhibition, above = activation) at 10 µM | 3,700 compounds, 48% hits | shares compounds with KCC2 mod;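 active = thallium flux slope beyond 3 SD from same-plate DMSO control mean in most replicates, usually higher, sometimes lower; inconclusive = repeat tests gave conflicting results; inactive = no significant difference from controls in most replicates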;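 note: slope of initial-normalized fluorescence between seconds 10 and 20 after thallium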
HEK293 Tl flux2: native HEK Tl+ uptake effects, second counter-screen – HEK cells, counterscreen 2, counter-screen for KCC2 modulator project, confirmation; shares compounds with KCC2 mod; HEK293 parental, thallium flux FluoZin-2 fluorescence slope; thallium flux slope at 10 µM; 3,700 compounds, 33% hits; AID 1718, 2009;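 active = thallium flux slope above the same plate's solvent-control mean plus 3 SD in both duplicate wells; inconclusive = duplicate wells that disagreed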;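 note: run without ouabain in cells lacking the KCC2 cotransporter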
Each line names hits and unclear results; the compound was inactive in the other large screens (follow-up assays come after a bar, where shown).

O=C(CCC(=O)OCC(F)(F)C(F)F)Nc1ccc(Cl)cc1	KCC2 mod 8.3 (no result: ROMK primary) | KCC2 secondary inactive | KCC2 bumet counter inactive | KCC2 secondary2 inconclusive | HEK counter1 inactive | KCC2 retest ouab inactive | HEK293 Tl flux2 inactive
Cn1cc(/C=C2\SC(=O)NC2=S)c2ccccc21	KCC2 mod 21 (no result: ROMK primary) | KCC2 secondary 0.013 | KCC2 bumet counter 0.028 | KCC2 secondary2 inactive | HEK counter1 0.018 | KCC2 retest ouab 0.034 | HEK293 Tl flux2 inconclusive
CCNc1nc(NCC)nc(Oc2ccc(N)cc2)n1	none (no result: KCC2 mod, ROMK primary) | KCC2 secondary inactive | KCC2 bumet counter inactive | KCC2 secondary2 inactive | HEK counter1 inactive | KCC2 retest ouab inactive | HEK293 Tl flux2 inactive
O=C(O)CSCC(=O)NCc1ccccc1	none (no result: KCC2 mod)
O=C1CC(c2ccccc2)=NN1c1nc(-c2ccccc2)cs1	KCC2 mod 9.7 | KCC2 secondary 0.013 | KCC2 bumet counter 0.039 | KCC2 secondary2 inactive | HEK counter1 0.013 | KCC2 retest ouab 0.034 | HEK293 Tl flux2 inconclusive
O=C(Cn1nnc2c(cnn2-c2ccc(F)cc2)c1=O)Nc1ccccc1C(F)(F)F	KCC2 mod -3.86 | KCC2 secondary inactive | KCC2 bumet counter inconclusive | KCC2 secondary2 inactive | HEK counter1 inactive | KCC2 retest ouab 0.0169 | HEK293 Tl flux2 inactive
Cc1ccc(C(=S)N2CCN(Cc3ccccc3)CC2)cc1	KCC2 mod -3.3 | KCC2 secondary inconclusive | KCC2 bumet counter inactive | KCC2 secondary2 inactive | HEK counter1 inactive | KCC2 retest ouab 0.015 | HEK293 Tl flux2 inactive
CCOc1ccc2nc(NC(=O)CN3CCC(n4nnc5cc(F)ccc54)CC3)sc2c1	none (no result: KCC2 mod)
CC1=NN(c2ccccc2)C(=O)/C1=C\C=C\c1ccccc1	none (no result: PMI act hi M6P, PMI act, ABCG2 inh, ABCB1 block, ROMK primary)
COc1ccccc1C(=O)Nc1c2c(nn1-c1cccc(C)c1C)CS(=O)C2 (centres undefined)	KCC2 mod 6.7 (no result: ROMK primary) | KCC2 secondary inactive | KCC2 bumet counter inactive | KCC2 secondary2 inactive | HEK counter1 inconclusive | KCC2 retest ouab inactive | HEK293 Tl flux2 inactive
CC(CCc1ccccc1)NC(=O)Cc1ccccc1 (centres undefined)	none (no result: ROMK primary)
COCCCNC(=O)C(C#N)c1nc2ccccc2nc1N1CCCC1 (centres undefined)	none (no result: PMI act hi M6P, PMI act, ROMK primary) | KCC2 secondary inconclusive | KCC2 bumet counter -0.00027 | KCC2 secondary2 0.019 | HEK counter1 0.0053 | KCC2 retest ouab 0.013 | HEK293 Tl flux2 inconclusive
COc1cc(C(=O)Nc2ccc(S(=O)(=O)NC(C)(C)C)cc2)cc(OC)c1OC	none (no result: KCC2 mod)
CN(C)c1ccc(/C=N/n2c(-c3ccccc3Br)n[nH]c2=S)cc1	KCC2 mod 5.8 (no result: PMI act hi M6P, PMI act, ABCG2 inh, ABCB1 block) | KCC2 secondary inactive | KCC2 bumet counter 0.023 | KCC2 secondary2 inactive | HEK counter1 0.012 | KCC2 retest ouab inconclusive | HEK293 Tl flux2 inactive
CC1CCCCC1NC(=S)NC(=O)c1ccccc1Br (centres undefined)	KCC2 mod 22.4 | KCC2 secondary inactive | KCC2 bumet counter 0.00967 | KCC2 secondary2 inactive | HEK counter1 0.0143 | KCC2 retest ouab 0.0272 | HEK293 Tl flux2 0.0152
O=C(Nc1ccc(-c2ccc3nncn3n2)cc1)c1ccc(Br)o1	none
COc1ccc(CCNC(=O)C(=O)NN=C2CCCCCCC2)cc1OC	none (no result: PMI act hi M6P, PMI act, ABCG2 inh, ABCB1 block, ROMK primary)
CN(CCC#N)C(=O)CSc1ncnc2sc(-c3ccccc3)cc12	none (no result: ROMK primary)
Brc1ccc(-c2csc(Nc3nc(-c4ccc(Br)cc4)cs3)n2)cc1	KCC2 mod 18.6 (no result: PMI act hi M6P, PMI act, ABCG2 inh, ABCB1 block, ROMK primary) | KCC2 secondary inactive | KCC2 bumet counter 0.0248 | KCC2 secondary2 inactive | HEK counter1 0.0143 | KCC2 retest ouab inactive | HEK293 Tl flux2 0.0118
O=C(NC(=S)Nc1ccc2c(c1)OCCO2)c1ccccc1F	KCC2 mod 25 | KCC2 secondary inactive | KCC2 bumet counter 0.039 | KCC2 secondary2 0.042 | HEK counter1 0.021 | KCC2 retest ouab 0.038 | HEK293 Tl flux2 0.026
CCOC(=O)c1c(-c2ccccc2)csc1NC(=O)CSc1nnnn1C	KCC2 mod -4.71 (no result: ROMK primary) | KCC2 secondary inactive | KCC2 bumet counter inactive | KCC2 secondary2 inactive | HEK counter1 inactive | KCC2 retest ouab inconclusive | HEK293 Tl flux2 inconclusive
COc1ccc(C2OC(=O)CC2C(=O)NCc2ccc(C)cc2)cc1OC (centres undefined)	none (no result: ROMK primary)
CCN(CC)S(=O)(=O)c1ccc(/C=C/C(=O)OCC(=O)Nc2ccc(S(N)(=O)=O)cc2)cc1	none
CCC(C)(C)n1nnnc1CN1CCN(c2nc3cc(OC)ccc3cc2C#N)CC1	none (no result: ROMK primary)
CNS(=O)(=O)c1cc(NC(C)=O)c(C)cc1C	none (no result: ROMK primary)
